System: Caco-2 cells
Assay: Caco-2 cellular uptake study
Assay type: in vitro ADME, human
Conditions: verapamil 50 µg/ml, 1 or 3 h
In short: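 Caco-2 cells (DMEM, 20% FBS, 37 °C, 5% CO2) seeded at 5 × 10⁴/well and grown 24 h. Test compound as SNEDDS or solution (equivalent CTX 5 µg/ml) given with verapamil 50 µg/ml, 1 or 3 h at 37 °C. Washed three times with ice-cold PBS, sonicated in water (100 W), lysed, spun 13,000 rpm 10 min. CTX by HPLC; handling matched the no-inhibitor uptake arm.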

## CO[C@H]1C(=O)[C@]2(C)[C@@H](OC)C[C@H]3OC[C@@]3(OC(C)=O)[C@H]2[C@H](OC(=O)c2ccccc2)[C@]2(O)C[C@H](OC(=O)[C@H](O)[C@@H](NC(=O)OC(C)(C)C)c3ccccc3)C(C)=C1C2(C)C [CTX, cabazitaxel]
  Change of Caco-2 uptake after adding P-gp inhibitor: no significant difference
